{
  "source": "ChEMBL document CHEMBL1255260",
  "about": "“Population pharmacokinetics of piperaquine after two different treatment regimens with dihydroartemisinin-piperaquine in patients with Plasmodium falciparum malaria in Thailand” (Antimicrob Agents Chemother, 2008)",
  "key": {"[1]": {"test": "Terminal elimination half-life in human with uncomplicated malaria at 31 mg/kg, perorally", "details": "in vivo, po"}, "[2]": {"test": "AUC (0 to 63 days) in human with uncomplicated malaria at 31 mg/kg, perorally once daily for 3 days", "type": "ADME, organism-based", "design": "time < 1512 hr, dose 31 mg/kg, route oral", "details": "plasma, po", "in_short": "(§1)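 Oral dihydroartemisinin-piperaquine, supervised, with no food restriction, in patients aged 3–55 y. The total dose of 55 mg/kg piperaquine phosphate was given as four doses (0, 8, 24, 48 h) or three doses (0, 24, 48 h). Sparse plasma sampling ran to day 63, measured by SPE-LC-UV (LLOQ 5 or 2.5 ng/ml). AUCs came from individual NONMEM two-compartment estimates. Children were ≤12 y and <30 kg.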"}, "Homo sapiens [3]": {"test_system": "Homo sapiens", "test": "Apparent intercompartmental clearance with respect to bioavailability in human with uncomplicated malaria at 31 mg/kg, perorally", "type": "ADME, organism-based", "details": "in vivo, po", "in_short": "(§2)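 Population PK in 98 uncomplicated falciparum patients given dihydroartemisinin-piperaquine orally (55 mg/kg piperaquine phosphate total, 3- or 4-dose regimen). Patients gave a pretreatment sample, 2–4 early-window samples and one sample on days 7–63. Plasma piperaquine was measured by SPE-LC-UV. Log concentrations were fitted by NONMEM (FO/FOCE) to a two-compartment first-order absorption model with regimen as covariate.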"}, "[4]": {"test": "AUC (3 to 20 days) in uncomplicated malaria patient at 31 mg/kg, perorally once daily for 3 days", "type": "ADME, organism-based", "design": "dose 31 mg/kg, route oral", "details": "human, plasma, po", "in_short": "as §1"}, "[5]": {"test": "Apparent steady-state volume of distribution with respect to bioavailability in human with uncomplicated malaria at 31 mg/kg, perorally after 63 days", "type": "ADME, organism-based", "details": "in vivo, po, read-out: Vss/F", "in_short": "as §2"}, "[6]": {"test": "AUC (0 to 60 days) in children with uncomplicated malaria at 31 mg/kg, perorally", "type": "ADME, organism-based", "design": "time < 1440 hr, dose 31 mg/kg, route oral", "details": "human, plasma, po", "in_short": "as §1"}, "[7]": {"test": "Plasma concentration in human with uncomplicated malaria at 31 mg/kg, perorally at day 28", "type": "ADME, organism-based", "design": "dose 31 mg/kg, route oral", "details": "po", "in_short": "(§3)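 Plasma piperaquine concentrations were simulated from the final NONMEM population model (500 simulations at each sampling time up to day 63). This followed oral dihydroartemisinin-piperaquine at a 55 mg/kg piperaquine phosphate total, given once daily at 0, 24 and 48 h or as four doses at 0, 8, 24 and 48 h.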"}, "[8]": {"test": "AUC (3 to 20 days) in uncomplicated malaria patient at 31 mg/kg, perorally four-dose treatment regimen", "type": "ADME, organism-based", "design": "dose 31 mg/kg, route oral", "details": "human, plasma, po", "in_short": "as §1"}, "[9]": {"test": "Apparent steady-state volume of distribution with respect to bioavailability in high-fat fed healthy human at 4.2 mg/kg, po after 42 days", "type": "ADME, organism-based", "details": "in vivo, read-out: Vss/F"}, "[10]": {"test": "Apparent volume of distribution with respect to bioavailability in human with uncomplicated malaria at 31 mg/kg, perorally", "type": "ADME, organism-based", "details": "in vivo, po, read-out: Vc/F", "in_short": "as §2"}, "[11]": {"test": "Apparent oral clearance in human with uncomplicated malaria at 32 mg/kg, perorally after 35 days", "type": "ADME, organism-based", "design": "dose 32 mg/kg, route oral", "details": "in vivo"}, "[12]": {"test": "AUC (3 to 20 days) in children with uncomplicated malaria at 31 mg/kg, perorally", "type": "ADME, organism-based", "design": "dose 31 mg/kg, route oral", "details": "human, plasma, po", "in_short": "as §1"}, "[13]": {"test": "Terminal half-life in human with uncomplicated malaria at 35 mg/kg, perorally after 35 days", "type": "ADME, organism-based", "design": "dose 35 mg/kg, route oral", "details": "in vivo, po"}, "[14]": {"test": "AUC (0 to 63 days) in uncomplicated malaria patient at 31 mg/kg, perorally four-dose treatment regimen", "type": "ADME, organism-based", "design": "time < 1512 hr, dose 31 mg/kg, route oral", "details": "human, plasma, po", "in_short": "as §1"}, "[15]": {"test": "Apparent oral clearance in healthy human at 25 mg/kg, po after 29 days", "type": "ADME, organism-based", "design": "dose 25 mg/kg, route oral", "details": "in vivo"}, "[16]": {"test": "Apparent oral clearance in human with uncomplicated malaria at 31 mg/kg, perorally after 63 days", "type": "ADME, organism-based", "design": "dose 31 mg/kg, route oral", "details": "in vivo", "in_short": "as §2"}, "[17]": {"test": "Apparent oral clearance in high-fat fed healthy human at 4.2 mg/kg, po after 42 days", "type": "ADME, organism-based", "design": "dose 4.2 mg/kg, route oral", "details": "in vivo"}, "[18]": {"test": "Terminal half-life in healthy human at 25 mg/kg, po after 29 days", "type": "ADME, organism-based", "design": "dose 25 mg/kg, route oral", "details": "in vivo"}, "[19]": {"test": "Plasma concentration in human with uncomplicated malaria at 31 mg/kg, perorally once daily for 3 days measured at day 20", "type": "ADME, organism-based", "design": "dose 31 mg/kg, route oral", "details": "po, read-out: MIC", "in_short": "as §3"}, "[20]": {"test": "Apparent steady-state volume of distribution with respect to bioavailability in human with uncomplicated malaria at 31 mg/kg, perorally", "type": "ADME, organism-based", "details": "in vivo, po, read-out: Vss/F", "in_short": "as §2"}, "[21]": {"test": "AUC (3 to 20 days) in human adult with uncomplicated malaria at 31 mg/kg, perorally", "type": "ADME, organism-based", "design": "dose 31 mg/kg, route oral", "details": "plasma, po", "in_short": "as §1"}, "[22]": {"test": "Terminal half-life in human with uncomplicated malaria at 32 mg/kg, perorally after 35 days", "type": "ADME, organism-based", "design": "dose 32 mg/kg, route oral", "details": "in vivo, po"}, "[23]": {"test": "Terminal half-life in human with uncomplicated malaria at 31 mg/kg, perorally after 63 days", "type": "ADME, organism-based", "design": "dose 31 mg/kg, route oral", "details": "in vivo, po", "in_short": "as §2"}, "[24]": {"test": "Terminal half-life in high-fat fed healthy human at 4.2 mg/kg, po after 42 days", "type": "ADME, organism-based", "design": "dose 4.2 mg/kg, route oral", "details": "in vivo"}, "[25]": {"test": "Apparent steady-state volume of distribution with respect to bioavailability in healthy human at 4.2 mg/kg, po after 42 days", "type": "ADME, organism-based", "details": "in vivo, read-out: Vss/F"}, "[26]": {"test": "Apparent steady-state volume of distribution with respect to bioavailability in human with uncomplicated malaria at 32 mg/kg, perorally after 35 days", "type": "ADME, organism-based", "details": "in vivo, po, read-out: Vss/F"}, "[27]": {"test": "Apparent oral clearance in healthy human at 4.2 mg/kg, po after 42 days", "type": "ADME, organism-based", "design": "dose 4.2 mg/kg, route oral", "details": "in vivo"}, "[28]": {"test": "Apparent oral clearance in human with uncomplicated malaria at 35 mg/kg, perorally after 35 days", "type": "ADME, organism-based", "design": "dose 35 mg/kg, route oral", "details": "in vivo"}, "[29]": {"test": "Plasma concentration in human with uncomplicated malaria at 31 mg/kg, perorally four-dose treatment regimen measured at day 20", "type": "ADME, organism-based", "design": "dose 31 mg/kg, route oral", "details": "po, read-out: MIC", "in_short": "as §3"}, "[30]": {"test": "Apparent oral clearance in human with uncomplicated malaria at 31 mg/kg, perorally", "type": "ADME, organism-based", "design": "dose 31 mg/kg, route oral", "details": "in vivo", "in_short": "as §2"}, "[31]": {"test": "Terminal half-life in healthy human at 4.2 mg/kg, po after 42 days", "type": "ADME, organism-based", "design": "dose 4.2 mg/kg, route oral", "details": "in vivo"}, "[32]": {"test": "Terminal half-life in human with uncomplicated malaria at 31 mg/kg, perorally", "type": "ADME, organism-based", "design": "dose 31 mg/kg, route oral", "details": "in vivo, po", "in_short": "as §2"}, "Homo sapiens [33]": {"test_system": "Homo sapiens", "test": "Apparent peripheral volume of distribution with respect to bioavailability in human with uncomplicated malaria at 31 mg/kg, perorally", "type": "ADME, organism-based", "details": "in vivo, po", "in_short": "as §2"}, "[34]": {"test": "AUC (0 to 60 days) in human adult with uncomplicated malaria at 31 mg/kg, perorally", "type": "ADME, organism-based", "design": "time < 1440 hr, dose 31 mg/kg, route oral", "details": "plasma, po", "in_short": "as §1"}},
  "data": [
    {"smiles": "Clc1ccc2c(N3CCN(CCCN4CCN(c5ccnc6cc(Cl)ccc56)CC4)CC3)ccnc2c1", "note": "[PIPERAQUINE]", "values": [
      {"measurement": "half-life", "setting": "[1]", "result": 27.8, "unit": "days"},
      {"measurement": "AUC at 1512 h", "setting": "[2]", "result": 19400, "unit": "ng·h/mL"},
      {"measurement": "CL/F", "setting": "Homo sapiens [3]", "result": 131, "unit": "L/h"},
      {"measurement": "AUC", "setting": "[4]", "result": 8650, "unit": "ng·h/mL"},
      {"measurement": "Vd/F", "setting": "[5]", "result": 874, "unit": "L/kg"},
      {"measurement": "AUC(0-t) at 1440 h", "setting": "[6]", "result": 25900, "unit": "ng·h/mL"},
      {"measurement": "concentration at 28 day", "setting": "[7]", "result": "< 10", "unit": "ng/mL"},
      {"measurement": "AUC(0-t)", "setting": "[8]", "result": 9070, "unit": "ng·h/mL"},
      {"measurement": "Vd/F", "setting": "[9]", "result": 365, "unit": "L/kg"},
      {"measurement": "Vd/F", "setting": "[10]", "result": 8660, "unit": "L"},
      {"measurement": "CL/F", "setting": "[11]", "result": 15, "unit": "mL/min/kg"},
      {"measurement": "AUC(0-t)", "setting": "[12]", "result": 7580, "unit": "ng·h/mL"},
      {"measurement": "half-life", "setting": "[13]", "result": 14, "unit": "days"},
      {"measurement": "AUC(0-t) at 1512 h", "setting": "[14]", "result": 20700, "unit": "ng·h/mL"},
      {"measurement": "CL/F", "setting": "[15]", "result": 16.7, "unit": "mL/min/kg"},
      {"measurement": "CL/F", "setting": "[16]", "result": 23.3, "unit": "mL/min/kg"},
      {"measurement": "CL/F", "setting": "[17]", "result": 10, "unit": "mL/min/kg"},
      {"measurement": "half-life", "setting": "[18]", "result": 12, "unit": "days"},
      {"measurement": "concentration at 72 h", "setting": "[19]", "result": 12, "unit": "ng/mL"},
      {"measurement": "Vd/F", "setting": "[20]", "result": 38100, "unit": "L"},
      {"measurement": "AUC(0-t)", "setting": "[21]", "result": 8650, "unit": "ng·h/mL"},
      {"measurement": "half-life", "setting": "[22]", "result": 23, "unit": "days"},
      {"measurement": "half-life", "setting": "[23]", "result": 28, "unit": "days"},
      {"measurement": "half-life", "setting": "[24]", "result": 21, "unit": "days"},
      {"measurement": "Vd/F", "setting": "[25]", "result": 716, "unit": "L/kg"},
      {"measurement": "Vd/F", "setting": "[26]", "result": 574, "unit": "L/kg"},
      {"measurement": "CL/F", "setting": "[27]", "result": 19, "unit": "mL/min/kg"},
      {"measurement": "CL/F", "setting": "[28]", "result": 30.8, "unit": "mL/min/kg"},
      {"measurement": "concentration at 20 day", "setting": "[29]", "result": 13, "unit": "ng/mL"},
      {"measurement": "CL/F", "setting": "[30]", "result": 1100, "unit": "mL/min"},
      {"measurement": "half-life", "setting": "[31]", "result": 20, "unit": "days"},
      {"measurement": "half-life", "setting": "[32]", "result": 28, "unit": "days"},
      {"measurement": "Vp/F", "setting": "Homo sapiens [33]", "result": 24000, "unit": "L"},
      {"measurement": "AUC(0-t) at 1440 h", "setting": "[34]", "result": 19400, "unit": "ng·h/mL"}
    ]}
  ]
}
